Results gathered from unrelated publications.
Lines come from different studies, so protocols differ.
Observed: metabolic stability
Species: human
Sample: liver microsomes

For CC1(C)NC(=O)N(c2cccc(C(F)(F)F)n2)C1=O, the microsomal CLint was less than 7 µL/min/mg.
With CCCCCCOc1ccc2c(=O)c3c([nH]c2c1)CCCC3 the microsomal CLint was 92.2 µL/min/mg (1 µM; pH 7.4).
With O=C(NCc1nc(-c2ccccc2)cs1)[C@H]1CCCN(C(=O)[C@H]2CCCO2)C1 the microsomal CLint was 35 µL/min/mg (0.5 µM).
O=c1c2c([nH]c3cc(OCc4ccc(OC(F)(F)F)cc4)ccc13)CCCC2 has a microsomal CLint of 36.5 µL/min/mg (1 µM; pH 7.4).
The microsomal CLint of COCC(=O)N1CCC[C@H](C(=O)NCc2nc(-c3ccc(C(F)(F)F)cc3)cs2)C1 is reported as 37 µL/min/mg (0.5 µM).
For O=c1c2ccc(OCc3cccc(OC(F)(F)F)c3)cc2[nH]c2cc(F)cc(Cl)c12, the microsomal CLint was 22.5 µL/min/mg (1 µM; pH 7.4).
With CN1CCN(c2ccc(-c3ccc4nncc(Nc5ccc(OC(F)(F)F)cc5)c4c3)cc2)CC1 the microsomal CLint was 30 µL/min/mg.
The microsomal CLint of CONC(=O)c1cccc2c1cc(C)n2-c1nc2c(c(NCc3ccccc3)n1)CCCN2 is reported as 98.7 µL/min/mg (1 µM; pH 7.4).
CCOCC(=O)N1CC[C@@H](C)[C@H](C(=O)NCc2nc(-c3ccc(C)nc3)cs2)C1 (racemic) has a microsomal CLint of 6.9 µL/min/mg (0.5 µM).
The microsomal CLint of O=c1c2ccccc2[nH]c2cc(Oc3ccc(OC(F)(F)F)cc3)ccc12 is reported as 20.9 µL/min/mg (1 µM; pH 7.4).
For Cc1ccc(Oc2ccc(NC(=O)CNc3ccccc3N3CCCC3=O)cc2)cc1, the microsomal CLint was 102 µL/min/mg.
For O=c1c2c([nH]c3cccc(Oc4ccc(OC(F)(F)F)cc4)c13)CCCC2, the microsomal CLint was 109 µL/min/mg (1 µM; pH 7.4).
The microsomal CLint of CCONC(=O)N1CCC[C@H](C(=O)N[C@H](C)c2nc(-c3ccc(C#N)cc3)cs2)C1 is reported as 17 µL/min/mg (0.5 µM).
CC(C)N(c1ccc(C#N)cc1)c1ccc(NC(=O)CN(C)c2ccccc2N2CCCC2=O)cn1 has a microsomal CLint of 309 µL/min/mg.
CCN(CC)CCOc1ccc2c(=O)c3c([nH]c2c1)CCCC3 has a microsomal CLint of 6.65 µL/min/mg (1 µM; pH 7.4).
COCC(=O)N1CCC[C@H](C(=O)NCc2nc(-c3ccc(C#N)cc3)cs2)C1 has a microsomal CLint of 10 µL/min/mg (0.5 µM).
With Cc1ccc(N(C)c2ccc(NC(=O)CN(C)c3cccnc3N3CCCC3=O)cc2)cc1 the microsomal CLint was 222 µL/min/mg.
With CCC(F)(F)c1cc(N2C(=O)NC(C)(C)C2=O)ccc1F the microsomal CLint was less than 7 µL/min/mg.
O=c1c2c([nH]c3ccc(F)c(Oc4ccc(OC(F)(F)F)cc4)c13)CCCC2 gave a microsomal CLint of 92.7 µL/min/mg (1 µM; pH 7.4).
For COCC(=O)N1CCC[C@H](C(=O)NCc2nc(-c3ccc(Cl)cc3)cs2)C1, the microsomal CLint was 25 µL/min/mg (0.5 µM).
CC1(C)NC(=O)N(c2ccc(F)c(OC(F)(F)F)c2)C1=O gave a microsomal CLint of less than 7 µL/min/mg.
